From PubChem
Sampled rows, rich in hits. Any-hit rate of the full collection: about 5.2%.
ZTA DNA inh – counter-screen for EBNA-1 inhibitors: inhibitors of Epstein-Barr virus ZTA; ZTA-DNA binding, fluorescence polarization; 320,000 compounds, 0.15% hits; P03206; inhibition, % at 11 µM; in the data active means inhibition above about 33%
Target sequence (P03206 whole entry, looked up): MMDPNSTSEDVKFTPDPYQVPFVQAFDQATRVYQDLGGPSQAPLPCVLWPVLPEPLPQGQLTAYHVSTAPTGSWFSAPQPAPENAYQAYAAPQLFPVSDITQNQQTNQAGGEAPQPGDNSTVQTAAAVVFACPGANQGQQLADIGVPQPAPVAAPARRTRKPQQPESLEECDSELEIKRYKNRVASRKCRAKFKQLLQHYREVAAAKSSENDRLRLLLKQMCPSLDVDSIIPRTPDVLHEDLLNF
HCV NS3 hel inh – blocks Hepatitis C virus NS3 helicase unwinding; NS3 helicase DNA unwinding, Cy5 molecular beacon fluorescence; inhibition, % at 10.9 µM; 290,000 compounds, 0.56% hits; AID 1800;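 active means inhibition above the mean of all tested compounds plus 3 SD, set per campaign, cut at about 35% in these data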;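 further: 0% = DMSO wells and 100% = thioflavine S control wells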
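Assay system – hepatitis C virus NS3 helicase domain fragment enzyme · Buffer or medium – MOPS pH 6.5, MgCl2, DTT, Tween20, BSA · Reagent – Cy5/quencher beacon DNA duplex and ATP to start · Compound – single 10.9 µM dose · Timing – 1 h at 25 °C · Technique – Cy5 beacon fluorescence read at start and 1 h · Measure – % inhibition of unwinding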
core dimer inh – HCV core protein dimerization inhibition. TR-FRET GST/Flag-core106 dimerization, 1536-well. AID 1899. 300,000 compounds, 0.33% hits. inhibition, % at 5 µM;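 active means inhibition above the mean of all tested compounds plus 3 SD, set per screening campaign, cut at about 45% in these data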
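Material: GST/Flag-tagged HCV core106 proteins. Incubation: 4 h, 22.5 °C incubation. Read-out basis: inhibition (%) from 671 over 617 nm ratio. Measured by: TR-FRET, excitation 340 nm, emission 617 and 671 nm.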
M18AAP inhibitor – PfM18AAP enzyme inhibition. inhibition, % at 7.35 µM. recombinant PfM18AAP, H-Glu-NHMec fluorogenic cleavage. 290,000 compounds, 1.2% hits;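 active means inhibition above the campaign mean inhibition over all tested compounds plus 3 SD, cut at about 28% in these data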;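 further: 0% = plate median of test compound wells and 100% = 2 mM ZnCl2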
ALR H2O2 inh – inhibitors of human sulfhydryl oxidase ALR | P55789 | purified ALR, DTT oxidation, H2O2 HRP-luminol luminescence | inhibition, % (no concentration beside the values) | 290,000 compounds, 3.8% hits | AID 485317;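 active means mean replicate inhibition above about 79%, with every replicate also reaching it, limit read from the data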
Target sequence (P55789 whole entry, looked up): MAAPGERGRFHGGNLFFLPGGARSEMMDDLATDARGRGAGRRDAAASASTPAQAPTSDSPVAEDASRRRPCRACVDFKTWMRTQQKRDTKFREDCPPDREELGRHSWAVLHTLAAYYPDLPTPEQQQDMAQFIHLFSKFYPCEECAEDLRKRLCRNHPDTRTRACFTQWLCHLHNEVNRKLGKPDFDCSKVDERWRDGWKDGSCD
EBNA-1 inh – blocks EBNA-1 binding to DNA; inhibition, % at 14.8 µM; 300,000 compounds, 0.34% hits; EBNA-1 DNA binding, fluorescence polarization; AID 1950; in the data active means inhibition above about 28%
Starred values were filed as active, the others as inactive; · = not tested or not shown.

SMILES | ZTA DNA inh | HCV NS3 hel inh | core dimer inh | M18AAP inhibitor | ALR H2O2 inh | EBNA-1 inh
Cc1ccc(Nc2nnc(SCn3nnc4ccccc4c3=O)s2)cc1 | -8 | -2 | 13 | -2 | · | -2
O=C(COC(=O)/C=C/C(=O)N1CCN(c2ccccc2)CC1)NCc1ccc(F)cc1 | 5 | -3 | 2 | -14 | 67 | 9
Cc1ccccc1CCN(C(=O)c1csnn1)C(C(=O)NC1CCCC1)c1ccncc1 (stereo not drawn) | 3 | 5 | 8 | -11 | 5 | 1
O=C(O)c1c(-c2ccccc2)oc2ccc(O)cc12 | 0 | 7 | 9 | -1 | 10 | -12
Cc1nnc(-c2cnn(C)c2N)n1CCCN1CCOCC1 | -13 | 1 | -2 | 3 | · | -5
C[C@@]12C(=O)OC(=O)[C@]1(C)C1CCC2O1 | -5 | · | 6 | · | -9 | -2
Cc1oc(-c2cccc(Cl)c2)nc1CS(=O)(=O)CC(=O)NC1CC1 | -26 | 3 | -14 | -1 | 90* | -12
Nc1ccccc1OCCOc1ccccc1N | 2 | 5 | 10 | 2 | 8 | -11
O=C(CCCSc1ccc(Cl)cc1)Nc1ccccc1O | -1 | 0 | 14 | 2 | 2 | 10
Nc1cc(S(=O)(=O)N2CCCCC2)ccc1N1CCCCC1 | -18 | · | · | · | · | ·
Cc1cccc(N2C(=O)C(O)=C(C(=O)c3cccs3)C2c2ccc(Cl)cc2)n1 (stereo not drawn) | 11 | 30 | 17 | -4 | 8 | 2
CC1CCN(c2cc(N3CCOCC3)c([N+](=O)[O-])cc2F)CC1 | -4 | 7 | -4 | -9 | -6 | 8
COc1ccc(/C=N/Nc2cc(C)nc3ccc(Br)cc23)cc1 | 6 | -53 | -9 | 10 | 6 | -23
CCCCn1c(N)c(N(Cc2ccccc2OC)C(=O)C(C)C)c(=O)[nH]c1=O | -4 | -1 | -12 | -9 | 2 | -12
Cc1cccc(N=Nc2cnc(N)s2)c1 | -18 | -2 | 2 | 12 | 99* | -3
C#CCN(C(=O)c1ccc(OC2CCN(Cc3ccccn3)CC2)cc1)C1CCCCC1 | 12 | -9 | 3 | 10 | -2 | 4
CCC(NC(=O)NCc1ccccc1)(C(F)(F)F)C(F)(F)F | -13 | 7 | -12 | 2 | 0 | -2
S=c1[nH]nc(-c2cccnc2)n1/N=C/c1cccs1 | -6 | 2 | -3 | 26 | 97* | -5
CC(=O)c1ccc(N2CCN(Cc3nc4ccccc4[nH]3)CC2)cc1 | 22 | 4 | 15 | 6 | · | -7
CCN(CC)S(=O)(=O)c1cccc(C(=O)N/N=C/c2cccc(O)c2O)c1 | -14 | 46* | -1 | 21 | -10 | 4
O=C(CN1C2=NCCN2c2ccccc21)C12CC3CC(CC(C3)C1)C2 | 3 | -29 | 7 | -9 | 98* | -9
CCOC(=O)c1c(CSc2cccs2)n(C)c2cc(Br)c(O)c(CN(C)C)c12 | -23 | -37 | -5 | -4 | 99* | -4
CCCCCCCC(=O)Nc1cc(C(=O)NCCC)ccc1N1CCC2(CC1)CC(c1ccccc1)=NO2 | -2 | -25 | 25 | 3 | -2 | 4
Cn1cnnc1SCC(=O)NC1CC1 | · | · | · | · | -23 | ·
CC(Sc1ccc2c(c1)OCCO2)C(=O)Nc1ncc(Cl)cc1Cl (stereo not drawn) | 5 | -1 | -11 | 2 | 99* | -2
SMILES | ZTA DNA inh | HCV NS3 hel inh | core dimer inh | M18AAP inhibitor | ALR H2O2 inh | EBNA-1 inh
N#C/C(=N\Nc1ccc(F)cc1)C(=O)C1CC1 | -10 | 2 | 1 | -1 | 98* | -9
COc1cc(/C=N/NC(=O)c2cc[n+]([O-])cc2)ccc1O | -7 | 6 | -12 | 7 | 99* | -1
CC(=O)C1=C(O)C(=O)N(Cc2ccccc2)C1c1ccc(Cl)cc1 (stereo not drawn) | 13 | 25 | 3 | 0 | 4 | 5
O=C(CSC1=NCCN1)NC(c1ccccc1)c1ccccc1 | 6 | -10 | 0 | -8 | 99* | 0
CCC(=O)Nc1nc(-c2ccccc2)ns1 | 6 | 2 | -12 | 6 | -5 | -9
O=C(CNc1cccc2ccccc12)N/N=C/c1ccc(OC(=O)/C=C/c2ccco2)cc1 | · | 32 | · | 28* | · | ·
COc1ccc(CNc2nc(SC)n[nH]2)cc1OC | -19 | -5 | 0 | -2 | 2 | -16
CCN(CC)S(=O)(=O)c1ccc(OC)c(NC(=O)c2ccc([N+](=O)[O-])cc2)c1 | -3 | -1 | 1 | -2 | -4 | -6
CCCCNc1cc(NC(C)=O)cc2cc(OC)c(OC)cc12 | 1 | 2 | -60 | 28* | 99* | 4
CCn1cc(CN2CCC(n3nccc3NC(=O)CCOc3ccccc3)CC2)c(C)n1 | -6 | 4 | -2 | 2 | -3 | -5
CC(Sc1n[nH]c(-c2cccs2)n1)C(=O)N1CCCC1 (stereo not drawn) | · | · | · | · | -3 | ·
CCCN(C(=O)c1cnccn1)c1c(N)n(Cc2ccccc2)c(=O)[nH]c1=O | 4 | · | · | · | · | ·
CN(C)CCNc1c(N)c(=O)oc2ccccc12 | 3 | -13 | 4 | 6 | 2 | 14
CCN(CCCNC(=O)C1CCN(S(=O)(=O)CC)CC1)c1cccc(C)c1 | 0 | -5 | -4 | 4 | 99* | 3
N#CCNC1CC(=O)N(c2ccccc2)C1=O (stereo not drawn) | 8 | 0 | 8 | 3 | · | -7
Cc1cc(Sc2nnc(/N=C/N(C)C)s2)c2ccccc2n1 | 0 | 1 | -1 | -2 | 98* | -4
CCC(CC)C(=O)Nc1ccc(C(=O)Nc2cc(C)on2)cc1 | -2 | 5 | 0 | 0 | -8 | 8
CC(=O)c1ccc(-c2ccc(C(=O)NC3CCCCCC3)o2)cc1 | -9 | 3 | -4 | -4 | 98* | -5
COc1cccc(-c2nc(CS(=O)(=O)CC(=O)NC3CCCCC3C)c(C)o2)c1 (stereo not drawn) | -11 | 7 | -17 | 3 | 93* | -14
Cn1cc(C(=O)NS(=O)(=O)Nc2ccc(Br)cc2)c2ccccc21 | -4 | 8 | -3 | 2 | -1 | 15
C(=N\Nc1nc2ccccc2[nH]1)/c1ccc2c(c1)OCO2 | · | -5 | · | 29* | · | ·
CC(OC(=O)c1ccccc1NCCO)C(=O)NC1CCCCC1C (stereo not drawn) | 2 | · | 2 | · | · | 4
COc1ccc(-n2ccnc(SCC(=O)NCc3ccc(C)cc3)c2=O)cc1Cl | 9 | · | 3 | · | 98* | 8
COc1ccccc1NC(=O)CSc1ncn[nH]1 | 9 | -2 | -1 | 4 | 0 | -13
O=C(Cc1ccc(-c2ccccc2)cc1)Nc1ncccc1O | 5 | 12 | 23 | 10 | -18 | 1
